The structures appear in SMILES notation. Activity calls are given as the source filed them.

Mortality and LC50 data for 24 compounds are collected here from ChEMBL document CHEMBL3046721, “3-(Arylthiomethyl)isoxazole-4,5-dicarboxamides: chemoselective nucleophilic chemistry and insecticidal activity” (2009).

For test [1], the system named is Aedes aegypti. The test is described as follows: Insecticidal activity against larvae of Aedes aegypti assessed as mortality after 3 days by high-throughput screening assay. In kind it is functional, organism-based. An outline of the steps:
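One-day-old larvae placed in 96-well plates pre-treated with 6 μg/well, applied in 15 μl DMSO-acetone-water (1:1:8) and dried. Plates lidded, held at room temperature, mortality graded 3 days post-treatment. Six replicates per treatment.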

Test [2] deals with Spodoptera exigua. The test is described as follows: Insecticidal activity against second-instar larval stage of Spodoptera exigua fed with artificial diet containing compound assessed as mortality at 50 ug/cm2 after 5 days by diet-based secondary assay. In kind it is functional. To be noted: 120 h. An outline of the steps:
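Second-instar larvae on 128-well trays with 1 mL diet dosed at 50 μg/cm2, eight wells per treatment under clear plastic. Percent mortality averaged over the eight wells, scored 5 days after assay start; tested only on primary-screen hits (>67% mortality).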

In test [3] the test system is Helicoverpa zea. Nature of the test: Insecticidal activity against second-instar larval stage of Helicoverpa zea (corn earworm) fed with artificial diet containing compound assessed as mortality after 5 days by diet-based secondary assay. In kind it is functional, organism-based. In a few lines:
(§1)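 Follow-up for primary-screen hits (>67% mortality): 128-well diet trays, 1 mL diet containing selected dosages, second-instar larvae. Wells covered with clear plastic, eight wells per treatment, percent mortality averaged over eight wells at 5 days. Approximate LC50 estimated by probit analysis.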

For test [4], the system named is Spodoptera exigua. The test is described as follows: Insecticidal activity against larvae of Spodoptera exigua fed with artificial diet containing compound assessed as mortality after 6 days by high-throughput screening assay. In kind it is functional. Further details: concentration or dose not given beside the values. In a few lines:
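Artificial diet (100 μl/well, 96-well) pretreated with 12 μg compound in 30 μl DMSO-acetone-water (2:1:7), dried several hours, then seeded with eggs. Plates covered, kept in dark at 29°C, mortality recorded 6 days post-treatment. Six replicates per treatment.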

Test [5] relates to Spodoptera exigua. The test is described as follows: Insecticidal activity against second-instar larval stage of Spodoptera exigua fed with artificial diet containing compound assessed as mortality after 5 days by diet-based secondary assay. In kind it is functional. An outline of the steps: as §1

As a reminder, the mortality is the share of the test organisms that died. Regarding `CCCCNC(=O)c1c(CSc2ccccc2)noc1C(=O)NCc1ccccc1`, the mortality entry in test [1] and in test [3] was “inactive” each time. Besides, the mortality at 50 µg/cm2 in test [2] was determined as 0%. The mortality in test [4] was determined as 100%.
Turning to `COCCNC(=O)c1c(CS(=O)(=O)c2ccc(Cl)cc2)noc1C(=O)NCc1ccccc1`, the mortality result in test [1] and in test [3] was “inactive” in each case. Besides, the mortality at 50 µg/cm2 in test [2] was found to be 0%. Also, in test [4], the mortality came out at 100%.
Consider `C=CCNC(=O)c1c(CS(=O)(=O)c2ccc(Cl)cc2)noc1C(=O)NCc1ccccc1`, for which the mortality result in test [1] and in test [3] was “inactive” in each case. In test [2], the mortality at 50 µg/cm2 was found to be 38%. In addition, the mortality in test [4] was found to be 100%.
In the case of `CCCCNC(=O)c1onc(CS(=O)(=O)c2ccc(Cl)cc2)c1C(=O)NCCCC`, the mortality result in test [1] and in test [3] was “inactive” throughout. The mortality at 50 µg/cm2 in test [2] turned out to be 0%. In test [4], the mortality was found to be 100%.
For the compound `Cc1cc(C)cc(SCc2noc(C(=O)NCc3ccccc3)c2C(=O)NCc2ccccc2)c1`, the mortality entry in test [1] and in test [3] was “inactive” throughout. The mortality at 50 µg/cm2 in test [2] was 0%. For the same compound, the mortality in test [4] stood at 83%.
For the compound `C=CCNC(=O)c1c(CSc2ccc(Cl)cc2)noc1C(=O)NCc1ccccc1`, the mortality result in test [1] and in test [3] was “inactive” throughout. For the same compound, the mortality at 50 µg/cm2 in test [2] came to 0%. For the same compound, the mortality in test [4] is 83%.
Consider `C=CCNC(=O)c1c(CS(=O)(=O)c2ccccc2)noc1C(=O)NCc1ccccc1`, for which the mortality result in test [1] and in test [3] was “inactive” in each case. In test [2], the mortality at 50 µg/cm2 is 0%. Also, the mortality in test [4] came out at 100%.
For `CC[C@H]1CCC[C@H](O[C@H]2CC[C@H](N(C)C)[C@@H](C)O2)[C@@H](C)C(=O)C2=C[C@@H]3[C@@H](C=C(C)[C@@H]4C[C@@H](O[C@@H]5O[C@@H](C)[C@H](OC)[C@@H](OC)[C@H]5OC)C[C@@H]34)[C@@H]2CC(=O)O1.CC[C@H]1CCC[C@H](O[C@H]2CC[C@H](N(C)C)[C@@H](C)O2)[C@@H](C)C(=O)C2=C[C@@H]3[C@@H](C=C[C@@H]4C[C@@H](O[C@@H]5O[C@@H](C)[C@H](OC)[C@@H](OC)[C@H]5OC)C[C@@H]34)[C@@H]2CC(=O)O1`, the LC50 in test [5] is recorded as 0.06 microg/cm2.
As for `C=CCNC(=O)c1onc(CS(=O)(=O)c2ccc(Cl)cc2)c1C(=O)NCC=C`, the mortality entry in test [1] and in test [3] was “inactive” in each case. In addition, the mortality at 50 µg/cm2 in test [2] amounted to 0%. Besides, the mortality in test [4] stood at 100%.
For `CC(C)NC(=O)c1onc(CS(=O)(=O)c2ccccc2)c1C(=O)NC(C)C`, the mortality result in test [1] and in test [3] was “inactive” in each case. For the same compound, the mortality at 50 µg/cm2 in test [2] turned out to be 0%. The mortality in test [4] was found to be 100%.
`CC(C)NC(=O)c1c(CSc2ccc(Cl)cc2)noc1C(=O)NCc1ccccc1`: the mortality result in test [1] and in test [3] was “inactive” each time. Also, the mortality at 50 µg/cm2 in test [2] was 0%. In addition, the mortality in test [4] was found to be 100%.
As for `CC(C)NC(=O)c1c(CSc2ccccc2)noc1C(=O)NCc1ccccc1`, the mortality entry in test [1] and in test [3] was “inactive” each time. Also, the mortality at 50 µg/cm2 in test [2] was 0%. Besides, in test [4], the mortality was found to be 83%.
Take `COCCNC(=O)c1onc(CS(=O)(=O)c2ccccc2)c1C(=O)NCCOC`: the mortality entry in test [1] and in test [3] was “inactive” each time. In addition, the LC50 in test [5] is listed as 19 microg/cm2. Also, in test [2], the mortality at 50 µg/cm2 turned out to be 75%. Moreover, the mortality in test [4] was found to be 83%.
In the case of `CCCCNC(=O)c1c(CSc2ccc(Cl)cc2)noc1C(=O)NCc1ccccc1`, the mortality entry in test [1] and in test [3] was “inactive” each time. In addition, the mortality at 50 µg/cm2 in test [2] worked out at 0%. Moreover, the mortality in test [4] was 83%.
As to `CC(C)NC(=O)c1onc(CS(=O)(=O)c2ccc(Cl)cc2)c1C(=O)NC(C)C`, the mortality entry in test [1] and in test [3] was “inactive” in each case. The mortality at 50 µg/cm2 in test [2] came out at 0%. For the same compound, the mortality in test [4] was 97%.
Regarding `COCCNC(=O)c1onc(CSc2ccccc2)c1C(=O)NCCOC`, the mortality entry in test [1] and in test [3] was “inactive” throughout. Besides, in test [2], the mortality at 50 µg/cm2 was determined as 0%. Moreover, in test [4], the mortality is listed as 83%.
As to `CCCNC(=O)c1onc(CS(=O)(=O)c2ccccc2)c1C(=O)NCCC`, the mortality result in test [1] and in test [3] was “inactive” in each case. Besides, the mortality at 50 µg/cm2 in test [2] is 0%. Further, the mortality in test [4] was 100%.
As to `CCCCNC(=O)c1onc(CS(=O)(=O)c2ccccc2)c1C(=O)NCCCC`, the mortality result in test [1] and in test [3] was “inactive” each time. Also, in test [5], the LC50 is recorded as 30 microg/cm2. Moreover, the mortality at 50 µg/cm2 in test [2] was determined as 75%. Besides, in test [4], the mortality is recorded as 100%.
Regarding `CCCNC(=O)c1c(CSc2ccc(Cl)cc2)noc1C(=O)NCc1ccccc1`, the mortality entry in test [1] and in test [3] was “inactive” throughout. Besides, in test [2], the mortality at 50 µg/cm2 is 0%. Moreover, the mortality in test [4] came out at 100%.
Regarding `CC(C)CCNC(=O)c1onc(CSc2ccc(Cl)cc2)c1C(=O)NCCC(C)C`, the mortality entry in test [1] and in test [3] was “inactive” in each case. Further, the mortality at 50 µg/cm2 in test [2] was found to be 0%. For the same compound, in test [4], the mortality was 100%.
With `C=CCNC(=O)c1onc(CS(=O)(=O)c2ccccc2)c1C(=O)NCC=C`, the mortality entry in test [1] and in test [3] was “inactive” throughout. Moreover, the mortality at 50 µg/cm2 in test [2] came to 0%. The mortality in test [4] amounted to 100%.
As to `CCCNC(=O)c1c(CSc2ccccc2)noc1C(=O)NCc1ccccc1`, the mortality result in test [1] and in test [3] was “inactive” throughout. In addition, the mortality at 50 µg/cm2 in test [2] came to 38%. In addition, the mortality in test [4] is given as 83%.
For the compound `CCCNC(=O)c1c(CS(=O)(=O)c2ccccc2)noc1C(=O)NCc1ccccc1`, the mortality result in test [1] and in test [3] was “inactive” throughout. Further, the mortality at 50 µg/cm2 in test [2] worked out at 0%. For the same compound, in test [4], the mortality is listed as 100%.
For `COCCNC(=O)c1onc(CS(=O)(=O)c2ccc(Cl)cc2)c1C(=O)NCCOC`, the mortality entry in test [1] and in test [3] was “inactive” each time. The mortality at 50 µg/cm2 in test [2] was 0%. Also, in test [4], the mortality turned out to be 100%.
